# Active and inactive are the calls of the source. How the calls were made is not given here.
# Target: G protein-activated inward rectifier potassium channel 2 (Homo sapiens) + G protein-activated inward rectifier potassium channel 3 (Homo sapiens) (UniProt P48051+Q92806)
# Experiment: activation of GIRK2/3 current, electrophysiology, HEK-293 hGIRK2/3, whole-cell voltage clamp, Ba2+-sensitive current, GIRK activator project, confirmation (AID 623974)
# Outline: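 test system = HEK-293 cells stably expressing human GIRK2/3 potassium channels | dosing = compound concentration series fitted by four-parameter logistic curve | technique = whole-cell patch clamp, -70 mV holding, barium subtraction | measure = Barium-blocked steady-state current density, % of methyl pentanediol response | schedule = recording 24–72 h post-plating | buffer or medium = 20K bath, KCl pipette solution pH 7.4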
# G protein-activated inward rectifier potassium channel 2 (Homo sapiens) + G protein-activated inward rectifier potassium channel 3 (Homo sapiens), sequence (P48051 whole entry, looked up): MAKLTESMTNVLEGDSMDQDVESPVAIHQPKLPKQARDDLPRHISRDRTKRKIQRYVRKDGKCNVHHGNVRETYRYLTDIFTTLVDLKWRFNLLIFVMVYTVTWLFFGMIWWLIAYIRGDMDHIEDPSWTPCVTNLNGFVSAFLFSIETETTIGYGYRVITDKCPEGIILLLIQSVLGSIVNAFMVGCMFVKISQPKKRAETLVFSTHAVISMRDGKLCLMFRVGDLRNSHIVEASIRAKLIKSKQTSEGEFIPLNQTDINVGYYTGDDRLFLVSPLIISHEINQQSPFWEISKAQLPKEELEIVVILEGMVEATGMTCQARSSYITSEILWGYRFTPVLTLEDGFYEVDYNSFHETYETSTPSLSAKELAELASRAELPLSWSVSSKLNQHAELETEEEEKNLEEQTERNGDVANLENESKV
# G protein-activated inward rectifier potassium channel 2 (Homo sapiens) + G protein-activated inward rectifier potassium channel 3 (Homo sapiens), sequence (Q92806 whole entry, looked up): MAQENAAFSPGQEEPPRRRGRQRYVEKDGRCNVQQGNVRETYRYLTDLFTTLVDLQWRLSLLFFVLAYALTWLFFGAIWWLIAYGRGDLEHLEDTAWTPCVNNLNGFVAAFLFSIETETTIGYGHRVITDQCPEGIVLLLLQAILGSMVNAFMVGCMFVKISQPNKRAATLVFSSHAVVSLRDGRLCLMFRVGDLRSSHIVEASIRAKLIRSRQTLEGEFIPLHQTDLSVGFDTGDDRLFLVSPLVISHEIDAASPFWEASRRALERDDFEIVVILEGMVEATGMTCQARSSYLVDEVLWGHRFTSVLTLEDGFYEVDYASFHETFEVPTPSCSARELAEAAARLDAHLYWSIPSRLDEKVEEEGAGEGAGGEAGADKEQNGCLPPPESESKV
compound,measurement,value
Cc1cc(NC(=O)Nc2ccc(F)c(F)c2)n(-c2ccccc2)n1,outcome,inactive

# — PubChem BioAssay AID623974 (Vanderbilt High Throughput Screening Facility, 2012)
